Screening data deposited in PubChem BioAssay by Broad Institute.
ERp5 block: ERp5 (human) disulfide isomerase inhibition; Q15084; ERp5 insulin aggregation, absorbance 650 nm, 90 min; inhibition, % at 9.99 µM; 350,000 compounds, 0.05% hits; AID 651711;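 active means mean replicate inhibition above about 25%, with every replicate also reaching it, limit read from the data, passing the limit was not always enough; inconclusive means only one of those two criteria met; inactive means neither criterion met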
Target sequence (Q15084 whole entry, looked up): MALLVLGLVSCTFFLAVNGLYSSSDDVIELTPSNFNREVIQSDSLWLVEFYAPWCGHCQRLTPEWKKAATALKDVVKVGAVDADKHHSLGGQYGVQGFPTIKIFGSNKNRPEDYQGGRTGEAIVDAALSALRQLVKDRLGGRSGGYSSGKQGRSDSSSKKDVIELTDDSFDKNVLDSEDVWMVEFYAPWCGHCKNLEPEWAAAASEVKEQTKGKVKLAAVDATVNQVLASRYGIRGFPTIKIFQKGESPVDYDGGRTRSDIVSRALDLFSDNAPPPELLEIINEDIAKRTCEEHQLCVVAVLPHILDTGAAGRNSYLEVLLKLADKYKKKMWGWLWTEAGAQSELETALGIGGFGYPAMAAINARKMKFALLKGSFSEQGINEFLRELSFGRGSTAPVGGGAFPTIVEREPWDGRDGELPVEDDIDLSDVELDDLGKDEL
FGF22 binding: shifts melting point of recombinant human FGF22; recombinant FGF22 thermal shift, SYPRO orange fluorescence; percent of sucrose octasulfate shift, DMSO zero; activity (Tm shift, normalised), % at 9.99 µM; 340,000 compounds, 1.5% hits;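 active means mean Tm shift, scaled 0 neutral to 100 positive control, at about 1.3% or above, every replicate too, limit read from the data; inconclusive means no clear call, values can overlap the other calls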
Target sequence (Q9HCT0 whole entry, looked up): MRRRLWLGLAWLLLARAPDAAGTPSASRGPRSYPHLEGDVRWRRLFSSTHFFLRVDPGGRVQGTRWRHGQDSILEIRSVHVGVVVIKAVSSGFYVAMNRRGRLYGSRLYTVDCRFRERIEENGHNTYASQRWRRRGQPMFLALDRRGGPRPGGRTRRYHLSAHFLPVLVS
FN deposit inh: fibronectin deposition inhibition | AH1F fibroblasts, Alexa488-fibronectin deposition fluorescence, overnight | inhibition, % at 12.6 µM | 350,000 compounds, 0.086% hits;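 active means mean inhibition across replicates of 30% or more, regardless of how many single replicates reach that level; inconclusive means mean under 30% yet at least half of replicates reach 30%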
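Measured by – fluorescence 485/525 nm · System – AH1F fibroblast monolayer, labelled fibronectin deposition · Amount – 10000 cells per well · Buffer or medium – serum-reduced DMEM (2% serum) · Doses – single dose, pinned · Also added – fluorescent fibronectin at 24 nM final · Schedule – 1 h cell attachment, overnight exposure to compound and label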
AF4-AF9 inh: blocks AF4 peptide binding to human AF9 | P42568 | AlphaScreen, biotin-AF4 peptide binding to FLAG-AF9 | inhibition, % at 10 µM | 350,000 compounds, 0.47% hits;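 active means every replicate reaching a set inhibition limit, whatever the replicate mean, cut at about 25% in these data; inconclusive means mean inhibition reaches that limit but some replicates miss it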
ARNT-TACC3 inh: disruptors of human ARNT/TACC3 interaction; Q9Y6A5; AlphaScreen His-ARNT PAS-B/GST-TACC3 binding, luminescence; TACC3 fragment carries E629A point mutation; inhibition, % at 9.99 µM; 390,000 compounds, 0.66% hits; AID 623870;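 active means mean inhibition of replicates at least 50% and at least half of replicates each reaching 50%; inconclusive means half or more replicates reach 50% but mean below 50%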
PDI turbidity: inhibitors of human protein disulfide isomerase. PDI insulin aggregation turbidity, A650, 90 min. inhibition, % at 10 µM. P07237. 350,000 compounds, 0.052% hits. AID 588391;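 active means mean inhibition across replicates of 30% or more, whatever share of single replicates reach that level; inconclusive means mean inhibition below 30% while every single replicate reaches 30%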
Of the large screens only hits and unclear results are named; the others gave an inactive call; ! = not confirmed by another sample. This is a sample that favours compounds with a hit; in the whole collection about 2.1% have one here.

CCN(CC)C(=O)C1=C(C)N(Cc2ccccc2)C(=O)C(CC(=O)NC2CCCCC2)C1 (centres undefined)	FGF22 binding 44 (no result: ARNT-TACC3 inh)
O/N=C\c1cccn1-c1nccs1	none
C#CCOCCOCCOCCNc1nc(N2CCN(C(=O)[C@H]([C@@H](C)CC)n3cc([C@@H](N)CC(C)C)nn3)CC2)nc(N2CCN(C(=O)[C@H](Cc3ccc(O)cc3)n3cc([C@@H](N)CC(C)C)nn3)CC2)n1	AF4-AF9 inh 28 (no result: ARNT-TACC3 inh, PDI turbidity)
CCN(CC)C(=O)C1=C(C)N(Cc2ccc(C(C)(C)C)cc2)C(=O)C(CC(=O)NC2CCCCC2)C1 (centres undefined)	none (no result: ARNT-TACC3 inh)
COc1cc(C(=O)O/N=C2\C=CC(=O)C=C2C)cc(OC)c1OC	FGF22 binding 43 (no result: ARNT-TACC3 inh)
COc1ccccc1-c1cnc2c(c1)C(=O)N([C@H](C)CO)C[C@H](C)[C@@H](CN(C)C(C)=O)O2	none (no result: FN deposit inh, PDI turbidity)
COc1ccc(NC(=O)Nc2ccc3c(c2)C(=O)N([C@@H](C)CO)C[C@H](C)[C@H](CN(C)C(=O)Nc2ccc(C(F)(F)F)cc2)OCCCC[C@H](C)O3)cc1	none (no result: FN deposit inh, PDI turbidity)
O=C(c1ccco1)N1CCN(Cc2cc(=O)c(OCc3ccccc3F)co2)CC1	FGF22 binding 65.6
CO[C@@H]1CN(C)C(=O)c2cc(NC(=O)NC(C)C)ccc2OC[C@H](C)N(C(=O)CC2CC2)C[C@H]1C	none (no result: PDI turbidity)
C#CCOCCOCCOCCNc1nc(N2CCN(C(=O)C(CCC(=O)O)n3cc(C(N)CC(C)C)nn3)CC2)nc(N2CCN(C(=O)C(Cc3cc4ccccc4[nH]3)n3cc(C(N)Cc4ccc(O)cc4)nn3)CC2)n1 (centres undefined)	ARNT-TACC3 inh 46 (no result: ERp5 block, FGF22 binding, FN deposit inh, AF4-AF9 inh, PDI turbidity)
COc1cc([N+](=O)[O-])cc(/C=N/NC(=O)c2ccc(C)nc2)c1O	ARNT-TACC3 inh 65.3 (no result: ERp5 block, FGF22 binding, AF4-AF9 inh)
COc1cc(OC)c(NC2c3ccccc3C(=O)N2c2cc(C)ccn2)cc1Cl (centres undefined)	FGF22 binding 3.4, AF4-AF9 inh inconclusive (no result: PDI turbidity)
CC(=O)N1Cc2cc(C(=O)NCc3cc(F)cc(F)c3)nc(-c3cccc(C4=CCCC4)c3)c2[C@H]1CCO	none (no result: FN deposit inh, ARNT-TACC3 inh, PDI turbidity)
Fc1ccc(F)c(CN2[C@@H]3CNC[C@H]2C3c2ccc(-c3ccccc3)cc2)c1 (some centres undefined)	none (no result: FGF22 binding, ARNT-TACC3 inh, PDI turbidity)
Fc1ccc(F)c(CN2[C@@H]3CNC[C@H]2C3c2ccc(-c3ccncc3)cc2)c1 (some centres undefined)	AF4-AF9 inh 25.9! (no result: FGF22 binding, ARNT-TACC3 inh, PDI turbidity)
COc1ccc2c(c1)[C@]1(C(=O)N2C)C2=C(CCCC2=O)Oc2cc(C)oc(=O)c21	FGF22 binding 43 (no result: ARNT-TACC3 inh, PDI turbidity)
CCN(CC)C(=O)C1CCN(Cc2cn(C)nc2-c2ccc(Oc3ccccc3)cc2)CC1	none
CCN1CCN(C(=O)/C=C/c2ccccc2[N+](=O)[O-])CC1	none
NS(=O)(=O)c1ccc(NC(=O)COC(=O)CCC2CCCC2)cc1	none
O=C(CCC(=O)N1CCN(S(=O)(=O)c2ccc(Cl)cc2)CC1)Nc1ccc(Cl)cc1Cl	FGF22 binding 43
c1n[nH]c(NC2=NCCC2)n1	ARNT-TACC3 inh 61 (no result: ERp5 block, FGF22 binding, AF4-AF9 inh)
Cc1cc(=O)[nH]c(NN=Cc2cc(Br)ccc2O)n1	ARNT-TACC3 inh 64
CCCCSc1nnc(-c2ccccc2NC(C)=O)c(=O)[nH]1	FGF22 binding 43
C/C(=N\OCc1ccc(C#N)cc1)c1ccccc1	FGF22 binding 44
CCOC(=O)N1CCN(S(=O)(=O)c2ccc(C(=O)N(CCN(C)C)c3nc4c(C)cccc4s3)cc2)CC1	none
COc1ccc2c3c(n(C)c2c1)[C@H](CO)N(C(=O)NC(C)C)CC31CCN(CC2CC2)CC1	none (no result: FN deposit inh, ARNT-TACC3 inh, PDI turbidity)
O=C(O)Cc1sc(Nc2ccc(Cl)cc2)nc1-c1cccs1	FGF22 binding 1.4 (no result: FN deposit inh, ARNT-TACC3 inh, PDI turbidity)
CC(NC(=O)COC(=O)C12CC3CC(CC(O)(C3)C1)C2)c1ccccc1 (centres undefined)	FGF22 binding 43.1
CC(=O)Nc1cccc(-c2ccnc3c2CC(C(=O)NCc2ccncc2)O3)c1 (centres undefined)	none (no result: ARNT-TACC3 inh)
COc1ccc(/C=C/C(=O)C23CC4CC(CC(C4)C2)C3)cc1CN1CCOCC1	AF4-AF9 inh 25.6 (no result: ARNT-TACC3 inh)
O=C(C1CCOCC1)N1[C@H](CO)[C@@H]2c3ccccc3NC[C@@H]21	none (no result: FGF22 binding, FN deposit inh, AF4-AF9 inh, PDI turbidity)
CC=Cc1ccc2n(c1=O)C[C@@H]1[C@@H](CO)[C@H](C(=O)NCc3ccccc3)[C@H]2N1CC (mixture of isomers)	none (no result: FN deposit inh, PDI turbidity)
Cc1ccc(-c2csc(=Nc3cccnc3)n2CCCN2CCCC2=O)cc1C	none (no result: ERp5 block, FGF22 binding, AF4-AF9 inh)
C#CCOCCOCCOCCNc1nc(N2CCN(C(=O)[C@H](CCCCN)n3cc([C@@H](N)[C@H](C)CC)nn3)CC2)nc(N2CCN(C(=O)[C@H](CCCCN)n3cc([C@@H](N)CC(N)=O)nn3)CC2)n1	AF4-AF9 inh 60
C#CCN1CCc2onc(-c3ccc(Br)cc3)c2C1=O	FGF22 binding 43 (no result: ARNT-TACC3 inh, PDI turbidity)
O=C(/C=C/c1ccc(S(=O)(=O)N2CCOCC2)cc1)NCc1ccc(Cl)cc1	ARNT-TACC3 inh 14
C/C(N)=C(/C#N)C(=O)COC(=O)CNS(=O)(=O)c1c(F)cccc1F	FGF22 binding 43
C[C@H](CO)N1C[C@H](C)[C@@H](CN(C)Cc2ccc(Oc3ccccc3)cc2)Oc2c(NC(=O)c3ccncc3)cccc2C1=O	AF4-AF9 inh 25.2!
CCOC(=O)C1=C(N)OC2=C(C(=O)CC(C)(C)C2)C1c1ccc(C)s1 (centres undefined)	FGF22 binding 43.7
O=S(=O)(c1ccc(Br)cc1)c1nc(-c2ccco2)oc1NCC1CCCO1 (centres undefined)	FGF22 binding 43
CC(C)(C)C(O)CN1CCCC1 (centres undefined)	FGF22 binding 43.6
O=C(O)CNC(=O)CC1S/C(=N/N=C2\CSC(=O)N2)NC1=O (centres undefined)	none (no result: ARNT-TACC3 inh)
C[C@@H]1CCCCO[C@@H](CN(C)CC2CC2)[C@H](C)CN([C@H](C)CO)C(=O)c2cc(NS(C)(=O)=O)ccc2O1	none (no result: PDI turbidity)
CC(C)C#Cc1cnc2c(c1)C(=O)N([C@H](C)CO)C[C@@H](C)[C@@H](CN(C)C(=O)Nc1ccc(F)cc1)O2	none (no result: PDI turbidity)
COc1ccc(N(C)C(=O)Cc2c(C(=O)O)[nH]c3ccccc23)c(OC)c1	FGF22 binding 43.9
CCCc1cc(C(=O)N2CCC(N3CCC(C(=O)NC(C)C)CC3)CC2)n(C)n1	FGF22 binding 44 (no result: ARNT-TACC3 inh)
CC(C)NC(=O)N(C)C[C@H]1Oc2ccc(NS(C)(=O)=O)cc2C(=O)N([C@@H](C)CO)C[C@H]1C	none (no result: PDI turbidity)
N#C/C(=N\Nc1cc(Cl)cc(Cl)c1)c1nnc2n1CCCCC2	FGF22 binding 43
O=C(COC(=O)c1cc[n+]([O-])cc1)Nc1ccc(SC(F)F)cc1	none
C#CCOCCOCCOCCNc1nc(N2CCN(C(=O)[C@H](CC(N)=O)n3cc(C(N)[C@@H](C)CC)nn3)CC2)nc(N2CCN(C(=O)[C@H](CCCCN)n3cc([C@@H](N)CC(N)=O)nn3)CC2)n1 (some centres undefined)	none
O=C(N[C@H]1CC[C@@H](CCNS(=O)(=O)c2ccc(F)cc2)O[C@H]1CO)C1CCC1	none (no result: PDI turbidity)
c1ccc(-c2nc3c(ccc4ccccc43)[nH]2)nc1	ARNT-TACC3 inh 57 (no result: ERp5 block, FGF22 binding, FN deposit inh, AF4-AF9 inh)
CCC(=O)Nc1ccc2c(c1)C(=O)N(C)[C@@H]1CC[C@H](CC(=O)NCCc3ccncc3)O[C@H]1CO2	none (no result: PDI turbidity)
Oc1ccc(F)c2cccnc12	none
COc1cc2c(cc1OC)-c1cc(NC3CC3)nc(=O)n1CC2	ARNT-TACC3 inh 53 (no result: ERp5 block, FGF22 binding, FN deposit inh, AF4-AF9 inh)
C[C@H]1CCCCO[C@H](CN(C)C(=O)Nc2ccc(F)cc2)[C@@H](C)CN([C@@H](C)CO)C(=O)c2cc(NC(=O)Nc3ccc(C(F)(F)F)cc3)ccc2O1	FGF22 binding 1.6 (no result: FN deposit inh, ARNT-TACC3 inh, PDI turbidity)
CCCN(C(=O)CSc1nnnn1C)C1CCS(=O)(=O)C1 (centres undefined)	FGF22 binding 42.9
